Measured values as given in ChEMBL document CHEMBL1153376, “Lipophilic lysine-spermine conjugates are potent polyamine transport inhibitors for use in combination with a polyamine biosynthesis inhibitor” (J Med Chem, 2009).
Calls of active or inactive are those of the source. The calls are words filed in the database; no cut-off is given here.

What was measured:
Mus musculus [1] = organism: Mus musculus; experiment: Antitumor activity against 7,12-dimethylbenz(alpha)anthracene-induced squamous cell carcinoma in FVB/N transgenic mouse model expressing K6/ODC gene assessed as tumor growth inhibition after 4 weeks; type: functional, organism-based
MDA-MB-231 [2] = experiment: Inhibition of [2,9-3H]spermidine uptake in human MDA-MB-231 cells after 15 mins by Lineweaver-Burke plot analysis; type: functional, cell-based
Procedure, shortened: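 Cells then washed three times in cold PBS and lysed in 0.1% SDS, and lysates scintillation-counted. Four substrate concentrations (0.3–3 µM) and five inhibitor concentrations (0.01–1.0 µM) plus control. Ki from slopes of Lineweaver-Burke plots against inhibitor concentration (Ki = y-intercept/slope).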

[3] = target: T1, Ornithine decarboxylase (Homo sapiens) (UniProt P11926); experiment: Inhibition of ornithine decarboxylase activity in human SK-MEL cells at 10 uM after 24 hrs relative to control; type: cell-based; set-up: scale not given: the % may be the effect or the level left
T1 sequence (whole entry): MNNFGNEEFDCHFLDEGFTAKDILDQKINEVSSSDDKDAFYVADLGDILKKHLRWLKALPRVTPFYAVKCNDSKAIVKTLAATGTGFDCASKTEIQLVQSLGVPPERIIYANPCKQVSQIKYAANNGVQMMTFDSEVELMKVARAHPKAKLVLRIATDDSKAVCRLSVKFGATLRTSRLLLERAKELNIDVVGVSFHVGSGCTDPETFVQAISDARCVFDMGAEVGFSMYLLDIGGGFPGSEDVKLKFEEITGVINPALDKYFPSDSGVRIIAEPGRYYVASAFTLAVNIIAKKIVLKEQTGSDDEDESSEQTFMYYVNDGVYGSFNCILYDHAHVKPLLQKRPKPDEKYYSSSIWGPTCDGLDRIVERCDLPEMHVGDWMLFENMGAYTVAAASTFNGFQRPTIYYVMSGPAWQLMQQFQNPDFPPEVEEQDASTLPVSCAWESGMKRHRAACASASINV
Procedure, shortened: (§1)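 SK-Mel human melanoma cells exposed to 10 µM agent alone for 24 h. Enzyme activity (ODC; SSAT) measured and expressed as % of untreated control.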

[4] = target: Diamine acetyltransferase 1 (Homo sapiens) (UniProt P21673); experiment: Inhibition of spermidine/spermine N1-acetyltransferase activity in human SK-MEL cells at 10 uM after 24 hrs relative to control; type: cell-based; set-up: scale not given: the % may be the effect or the level left; procedure, shortened: as §1
Mus musculus [5] = experiment: Antitumor activity against 7,12-dimethylbenz(alpha)anthracene-induced squamous cell carcinoma in FVB/N transgenic mouse model expressing K6/ODC gene assessed as tumor growth inhibition at 0.5 mg/kg, ip administered twice daily after 4 weeks; type: functional, organism-based; set-up: dose 0.5 mg/kg
MDA-MB-231 [6] = experiment: Cytotoxicity against human MDA-MB-231 cells after 6 days by MTS/PMS dye assay; conditions: MDA-MB-231, 144 h

Chain of Diamine acetyltransferase 1 (Homo sapiens) (P21673 whole entry): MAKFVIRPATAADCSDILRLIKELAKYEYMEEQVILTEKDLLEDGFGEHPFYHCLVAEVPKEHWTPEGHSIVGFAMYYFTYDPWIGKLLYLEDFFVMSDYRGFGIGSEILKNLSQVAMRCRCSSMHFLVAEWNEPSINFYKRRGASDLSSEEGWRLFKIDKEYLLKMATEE

| SMILES | Activity (Mus musculus [1]) | Ki (MDA-MB-231 [2]) | Activity [3] | Activity [4] | Activity (Mus musculus [5]) | IC50 (MDA-MB-231 [6]) |
| --- | --- | --- | --- | --- | --- | --- |
| NCCCC(N)(C(=O)O)C(F)F (centres undefined) | Active | – | – | – | – | – |
| CCCCCCCCCCCCCCCC(=O)NCCCC[C@H](N)C(=O)NCCCNCCCCNCCCN | – | 7.5 nM | 46% | 40% | – | – |
| CCCCCCCC(=O)NCCCC[C@H](N)C(=O)NCCCNCCCCNCCCN | – | – | 110% | 40% | – | – |
| CCCCCCCCCCCCCCCC(=O)NCCCC[C@@H](N)C(=O)NCCCNCCCCNCCCN [AMXT-1501] | – | 10.5 nM | – | – | Active | 57000 nM |
